# Source: PubChem
# Diaph inh CS – diaphorase inhibition or chemical oxidation counter-screen; diaphorase resazurin-to-resorufin fluorescence, NADH, 16 min; bacterial (C. kluyveri) enzyme, not human; inhibition, % at 20 µM; 190,000 tested, 0.69% active; AID 1217;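 active = primary screen inhibition at 20 µM above a set limit, cut at about 50% in these data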;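 note: plate controls were DMSO with full reaction for no effect and wells lacking NADH for full effect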
#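 System: Bacterial diaphorase enzyme (C. kluyveri) | Incubation: 16-min room-temperature incubation before reading | Benchmarks: No-NADH positive control and DMSO neutral control | Measured by: Resorufin fluorescence 544/590 nm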
# PMI act satM6P – PMI (human) activation, high substrate; P34949; 190,000 tested, 0.34% active; coupled PMI enzyme assay, resazurin fluorescence, 20 min; stronger effect = higher value; 1 = untreated enzyme, 0 = substrate-free blank; activation factor at 20 µM;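 active = activation factor of 2 or more at 20 µM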
# Target sequence (P34949 whole entry, looked up): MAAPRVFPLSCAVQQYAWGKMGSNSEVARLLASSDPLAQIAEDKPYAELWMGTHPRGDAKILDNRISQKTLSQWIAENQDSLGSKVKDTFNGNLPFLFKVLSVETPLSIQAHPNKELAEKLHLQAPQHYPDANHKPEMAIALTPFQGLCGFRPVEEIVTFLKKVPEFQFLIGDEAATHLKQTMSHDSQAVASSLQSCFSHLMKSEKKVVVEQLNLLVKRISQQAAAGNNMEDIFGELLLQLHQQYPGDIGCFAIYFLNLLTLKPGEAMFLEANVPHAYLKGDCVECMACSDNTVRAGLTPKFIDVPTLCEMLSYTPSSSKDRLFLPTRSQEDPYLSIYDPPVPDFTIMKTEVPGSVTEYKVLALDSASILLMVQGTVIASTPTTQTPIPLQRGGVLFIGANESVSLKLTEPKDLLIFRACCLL
#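 Material: human phosphomannose isomerase with PGI, G6PDH, diaphorase coupling enzymes; amount: PMI at 15 ng/mL final; also added: Mannose-6-phosphate 1.0 mM (near-saturating) plus 0.22 mM NADP+; incubation: enzyme reaction with compound 20 min at room temperature; signal: resorufin fluorescence (Ex 544/Em 590 nm) from resazurin via diaphorase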
# DTT redox prof – compounds producing H2O2 with reducing agent – biochemical, NIH compound library profiling, artefact control for MLSCN library redox annotation, primary screen | DTT-dependent redox cycling H2O2, phenol red/HRP absorbance; 100% = 100 µM peroxide control, 0% = buffer | activation, % at 10 µM | 200,000 tested, 0.03% active;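 active = activation of at least 50% relative to the plate's high and low controls in the primary single-dose screen; inactive = activation below 50%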;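 note: compound incubated with DTT at 0.8 mM final as the reducing agent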
# PMI act – phosphomannose isomerase (human) activation; purified human PMI, coupled resazurin fluorescence, 20 min; stronger effect = higher value; 1 = vehicle control, 0 substrate-free wells; activation factor at 20 µM; 190,000 tested, 0.005% active;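 active = activation factor of 2 or more at 20 µM, relative to plate controls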
# G6PDH CS – inhibits Leuconostoc G6PDH, flagging false hits in G6PDH-based assays; inhibition, % at 5 µM; AID 1020; 200,000 tested, 0.12% active; Purified L. mesenteroides G6PDH, diaphorase/resazurin coupled fluorescence, 45 min; in the data active = inhibition above about 50%
# Diaphorase act – diaphorase activation or chemical reduction counter-screen; activation factor at 20 µM; AID 1229; Diaphorase/resazurin coupled assay, resorufin fluorescence, 16 min; stronger effect = higher value; 1 = vehicle wells, 0 = NADH-free wells; 190,000 tested, 0.005% active;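 active = diaphorase activity raised at least twofold by the compound at 20 µM; inactive = activation factor below 2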
#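 Test system: Clostridium kluyveri diaphorase, purified enzyme; input: enzyme 0.07 U/mL final; buffer or medium: 50 mM HEPES pH 7.4 with 4.542 mM MgCl2, 0.005% Tween 20; also added: 0.114 mM NADH and 0.1 mM resazurin, final amounts; schedule: 16 min enzyme reaction, ambient temperature; technique: fluorescence of resorufin, 544 nm excitation, 590 nm emission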
# Redox H2O2 DR – confirmation of DTT-dependent redox cycling H2O2 generators; EC50, µM; 60 tested, 40% active; phenol red-HRP absorbance; shares compounds with DTT redox prof; AID 1234;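 active = EC50 under a set limit for hydrogen peroxide production with the reducing agent DTT present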
# * marks the source's active call; other numbers are inactive results; · = no result given. Sampled rows, rich in hits. Any-hit rate of the full collection: about 1.1%.
SMILES,Diaph inh CS,PMI act satM6P,DTT redox prof,PMI act,G6PDH CS,Diaphorase act,Redox H2O2 DR
CCN(CC)C(=O)Cn1cc(C(=O)C2CC2)c2ccccc21,10,1,0,1,-1,0.9,·
CC1(C)CC(=O)C=C(N2CCNCC2)C1,4,1,73*,1,4,1,>50
O=C1C=C(NCCN2CCOCC2)C(=O)c2cnccc21,23,0.5,176*,0.7,60*,0.8,>50
COc1ccc(C2SCC(=O)N2CC23CC4CC(CC(C4)C2)C3)cc1 (configuration not stated),34,0.9,0,0.9,5,0.7,·
COc1cccc(Oc2cncnc2-c2ccc(OC)cc2O)c1,16,0.9,60*,1,3,0.8,>50
COc1ccc(S(=O)(=O)Nc2ccc(O)c(Sc3ncn[nH]3)c2)cc1,15,0.9,0,0.9,4,0.8,·
COc1cc(C2Nc3ccc4ncccc4c3C3=C2C(=O)CC(C)(C)C3)cc(OC)c1O (configuration not stated),41,0.7,0,0.6,45,0.6,·
COC1=C(N)C(=O)c2nc(-c3nc(C(=O)O)c(C)c(-c4ccc(OC)c(OC)c4O)c3N)ccc2C1=O,68*,0.4,132*,0.4,56*,0.3,1.5*
Cc1ccc(NC2=C/C(=N\S(=O)(=O)c3cccs3)c3ccccc3C2=O)c(C)c1,20,0.5,323*,1,52*,0.8,18*
COc1cc(/C=C2/C(C)=C(C#N)c3nc(N)c(C#N)c(C)c32)ccc1OCC(=O)O,47,0.5,1,1,27,0.5,·
